Measured values from ChEMBL document CHEMBL4052615, “Discovery of 4-amino-3-arylsulfoquinolines, a novel non-acetylenic chemotype of metabotropic glutamate 5 (mGlu5) receptor negative allosteric modulators” (Eur J Med Chem, 2017).

target: Metabotropic glutamate receptor 5 (Homo sapiens, UniProt P41594); assay: Displacement of [3H]M-MPEP from mGluR5 (unknown origin) at 1 uM measured after 60 mins relative to control
Summary of the method: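 Rat cerebrocortical membranes or membranes from A18 cells expressing human mGlu5a, incubated with [³H]M-MPEP and test compound at 1 µM in 50 mM Tris pH 7.6 with 2 mM MgCl₂ and 2 mM CaCl₂, 60 min at 25°C. Non-specific binding was taken with […]. Result is % displacement, run in duplicate or triplicate.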

Sequence of Metabotropic glutamate receptor 5 (P41594 21-1212 limits assumed): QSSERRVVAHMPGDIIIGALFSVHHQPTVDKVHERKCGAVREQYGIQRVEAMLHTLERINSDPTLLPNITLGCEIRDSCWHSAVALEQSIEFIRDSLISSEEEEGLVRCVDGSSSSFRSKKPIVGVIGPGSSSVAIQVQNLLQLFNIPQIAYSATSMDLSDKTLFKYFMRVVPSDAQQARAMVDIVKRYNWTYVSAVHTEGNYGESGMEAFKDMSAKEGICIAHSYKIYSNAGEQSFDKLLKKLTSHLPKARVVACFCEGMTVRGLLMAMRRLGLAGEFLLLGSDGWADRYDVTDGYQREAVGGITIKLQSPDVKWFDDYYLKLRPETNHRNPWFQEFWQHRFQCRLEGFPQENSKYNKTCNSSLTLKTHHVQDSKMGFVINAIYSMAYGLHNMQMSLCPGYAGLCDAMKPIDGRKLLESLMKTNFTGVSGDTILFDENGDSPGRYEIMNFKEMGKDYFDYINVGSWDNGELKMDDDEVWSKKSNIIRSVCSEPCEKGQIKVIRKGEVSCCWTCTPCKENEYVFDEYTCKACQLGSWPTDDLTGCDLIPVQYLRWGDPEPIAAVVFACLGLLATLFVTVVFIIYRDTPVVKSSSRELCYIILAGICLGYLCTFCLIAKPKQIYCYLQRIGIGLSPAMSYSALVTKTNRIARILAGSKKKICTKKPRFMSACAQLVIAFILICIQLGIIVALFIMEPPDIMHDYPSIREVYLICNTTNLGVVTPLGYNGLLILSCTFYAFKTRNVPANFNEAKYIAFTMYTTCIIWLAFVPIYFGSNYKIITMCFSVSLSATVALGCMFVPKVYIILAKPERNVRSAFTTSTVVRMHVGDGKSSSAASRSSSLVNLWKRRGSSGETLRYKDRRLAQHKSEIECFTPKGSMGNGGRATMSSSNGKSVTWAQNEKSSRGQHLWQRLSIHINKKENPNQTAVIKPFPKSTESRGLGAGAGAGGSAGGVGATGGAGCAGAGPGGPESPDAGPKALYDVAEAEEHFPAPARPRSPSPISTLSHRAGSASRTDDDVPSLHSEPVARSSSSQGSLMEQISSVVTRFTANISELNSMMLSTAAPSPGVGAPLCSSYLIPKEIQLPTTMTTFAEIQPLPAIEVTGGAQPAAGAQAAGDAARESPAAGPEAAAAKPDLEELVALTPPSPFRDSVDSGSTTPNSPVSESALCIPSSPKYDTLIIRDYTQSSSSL

Row | Structure (SMILES) | inhibition [%]
1 | N#Cc1cccc(S(=O)(=O)c2cnc3cc(Cl)ccc3c2N2CCOCC2)c1 | 73
2 | COc1ccc(S(=O)(=O)c2cnc3c(F)cccc3c2N2CCC(C)CC2)cc1 | 67
3 | Cc1ccc(S(=O)(=O)c2cnc3c(F)cccc3c2N2CCC(C)CC2)cc1F | 93
4 | COc1ccc2ncc(S(=O)(=O)c3cc(Cl)cc(Cl)c3)c(N3CCC(C)CC3)c2c1 | 87
5 | Cc1ccc2ncc(S(=O)(=O)c3ccc(F)cc3)c(N3CCC(C)CC3)c2c1 | 90
6 | COCC1CCN(c2c(S(=O)(=O)c3cccc(C#N)c3)cnc3cc(F)ccc23)CC1 | 91
7 | CC1CCN(c2c(S(=O)(=O)c3ccccc3)cnc3c(F)cccc23)CC1 | 13
8 | O=S(=O)(c1cc(Cl)cc(Cl)c1)c1cnc2cc(Cl)ccc2c1N1CCOCC1 | 85
9 | COc1ccc(S(=O)(=O)c2cnc3cc(Cl)ccc3c2N2CCOCC2)cc1 | 41
10 | COc1ccc(S(=O)(=O)c2cnc3cc(F)ccc3c2N2CCC(C)CC2)cc1 | 90
11 | COc1ccc2ncc(S(=O)(=O)c3ccc(C)c(Cl)c3)c(N3CCC(C)CC3)c2c1 | 85
12 | O=S(=O)(c1cccc(F)c1)c1cnc2c(F)cccc2c1N1CCOCC1 | 23
13 | COc1ccc2ncc(S(=O)(=O)c3ccc(C)c(Cl)c3)c(N3CCOCC3)c2c1 | 28
14 | CC1CCN(c2c(S(=O)(=O)c3ccc(F)c(F)c3)cnc3ccc(F)cc23)CC1 | 82
15 | Cc1cc(C)cc(S(=O)(=O)c2cnc3ccc(C)cc3c2N2CCC(C)CC2)c1 | 80
16 | Cc1ccc(S(=O)(=O)c2cnc3c(F)cccc3c2N2CCOCC2)cc1F | 73
17 | O=S(=O)(c1ccc(Cl)cc1)c1cnc2ccc(Cl)cc2c1N1CCOCC1 | 15
18 | COc1ccc2ncc(S(=O)(=O)c3cccc(Cl)c3)c(N3CCOCC3)c2c1 | 12
19 | O=S(=O)(c1cc(Cl)cc(Cl)c1)c1cnc2cc(F)ccc2c1N1CCOCC1 | 74
20 | COc1ccc2ncc(S(=O)(=O)c3cccc(F)c3)c(N3CCC(C)CC3)c2c1 | 68
21 | O=S(=O)(c1ccc(F)c(Cl)c1)c1cnc2c(F)cccc2c1N1CCOCC1 | 83
22 | O=S(=O)(c1ccc(Cl)cc1)c1cnc2cc(F)ccc2c1N1CCOCC1 | 50
23 | O=S(=O)(c1ccccc1)c1cnc2cc(Cl)ccc2c1N1CCOCC1 | 5
24 | COc1ccc2ncc(S(=O)(=O)c3ccc(Cl)cc3)c(N3CCC(C)CC3)c2c1 | 91
25 | Cc1ccc2ncc(S(=O)(=O)c3ccc(C)c(C)c3)c(N3CCC(C)CC3)c2c1 | 90

Row | Structure (SMILES) | inhibition [%]
26 | Cc1ccc2ncc(S(=O)(=O)c3ccc(C)c(Cl)c3)c(N3CCC(C)CC3)c2c1 | 91
27 | Cc1ccc(S(=O)(=O)c2cnc3cc(Cl)ccc3c2N2CCOCC2)cc1C | 87
28 | O=S(=O)(c1ccc(F)c(F)c1)c1cnc2ccc(F)cc2c1N1CCOCC1 | 10
29 | O=S(=O)(c1ccc(Cl)cc1)c1cnc2cc(Cl)ccc2c1N1CCOCC1 | 55
30 | Cc1ccc(S(=O)(=O)c2cnc3cc(F)ccc3c2N2CCC(C)CC2)cc1 | 88
31 | Cc1ccc2ncc(S(=O)(=O)c3ccc(C)c(F)c3)c(N3CCC(C)CC3)c2c1 | 91
32 | Cc1ccc(S(=O)(=O)c2cnc3cc(Cl)ccc3c2N2CCC(C)CC2)cc1 | 94
33 | O=S(=O)(c1ccc(F)cc1)c1cnc2c(F)cccc2c1N1CCOCC1 | 34
34 | Cc1cc(C)cc(S(=O)(=O)c2cnc3cc(Cl)ccc3c2N2CCOCC2)c1 | 24
35 | CC1CCN(c2c(S(=O)(=O)c3cc(Cl)cc(Cl)c3)cnc3cc(Cl)ccc23)CC1 | 93
36 | O=S(=O)(c1cccc(F)c1)c1cnc2ccc(Cl)cc2c1N1CCOCC1 | 0
37 | COc1ccc(S(=O)(=O)c2cnc3cc(Cl)ccc3c2N2CCC(C)CC2)cc1 | 79
38 | O=S(=O)(c1ccc(F)cc1)c1cnc2ccc(F)cc2c1N1CCOCC1 | 2
39 | CC1CCN(c2c(S(=O)(=O)c3cc(Cl)cc(Cl)c3)cnc3ccc(Cl)cc23)CC1 | 88
40 | Cc1ccc(S(=O)(=O)c2cnc3ccc(Cl)cc3c2N2CCC(C)CC2)cc1F | 68
41 | COc1ccc2ncc(S(=O)(=O)c3cc(C)cc(C)c3)c(N3CCC(C)CC3)c2c1 | 79
42 | Cc1ccc2ncc(S(=O)(=O)c3ccc(F)c(F)c3)c(N3CCOCC3)c2c1 | 24
43 | COc1cccc(S(=O)(=O)c2cnc3ccc(Cl)cc3c2N2CCOCC2)c1 | 28
44 | CC1CCN(c2c(S(=O)(=O)c3cccc(F)c3)cnc3ccc(Cl)cc23)CC1 | 58
45 | Cc1ccc(S(=O)(=O)c2cnc3cc(F)ccc3c2N2CCOCC2)cc1F | 51
46 | COc1ccc2ncc(S(=O)(=O)c3ccc(C)c(F)c3)c(N3CCC(C)CC3)c2c1 | 73
47 | Cc1ccc2ncc(S(=O)(=O)c3cc(F)cc(F)c3)c(N3CCC(C)CC3)c2c1 | 72
48 | Cc1ccc(S(=O)(=O)c2cnc3cc(F)ccc3c2N2CCC(C)CC2)cc1Cl | 93
49 | CC1CCN(c2c(S(=O)(=O)c3ccc(Cl)cc3)cnc3cc(F)ccc23)CC1 | 90
50 | COc1ccc2ncc(S(=O)(=O)c3ccc(OC)c(Cl)c3)c(N3CCOCC3)c2c1 | 9

Row | Structure (SMILES) | inhibition [%]
51 | COc1ccc(S(=O)(=O)c2cnc3c(F)cccc3c2N2CCOCC2)cc1 | 33
52 | O=S(=O)(c1ccc(F)c(F)c1)c1cnc2c(F)cccc2c1N1CCOCC1 | 57
53 | COc1cccc(S(=O)(=O)c2cnc3ccc(C)cc3c2N2CCC(C)CC2)c1 | 96
54 | Cc1ccc2ncc(S(=O)(=O)c3ccc(C)c(F)c3)c(N3CCOCC3)c2c1 | 33
55 | Cc1ccc2ncc(S(=O)(=O)c3cccc(Cl)c3)c(N3CCC(C)CC3)c2c1 | 91
56 | COc1cccc(S(=O)(=O)c2cnc3cc(Cl)ccc3c2N2CCC(C)CC2)c1 | 93
57 | COc1ccc(S(=O)(=O)c2cnc3ccc(C)cc3c2N2CCC(C)CC2)cc1Cl | 93
58 | CC1CCN(c2c(S(=O)(=O)c3cccc(C#N)c3)cnc3ccc(Cl)cc23)CC1 | 90
59 | Cc1ccc2ncc(S(=O)(=O)c3cc(Cl)cc(Cl)c3)c(N3CCOCC3)c2c1 | 70
60 | O=S(=O)(c1cccc(F)c1)c1cnc2cc(Cl)ccc2c1N1CCOCC1 | 32
61 | O=S(=O)(c1cc(F)cc(F)c1)c1cnc2c(F)cccc2c1N1CCOCC1 | 52
62 | Cc1ccc(S(=O)(=O)c2cnc3c(F)cccc3c2N2CCOCC2)cc1 | 23
63 | NS(=O)(=O)N1CCN(c2c(S(=O)(=O)c3cccc(F)c3)cnc3cc(F)ccc23)CC1 | 1.9
64 | Cc1ccc2ncc(S(=O)(=O)c3ccc(C)c(Cl)c3)c(N3CCOCC3)c2c1 | 75
65 | O=S(=O)(c1cccc(Cl)c1)c1cnc2ccc(F)cc2c1N1CCOCC1 | 40
66 | CC1CCN(c2c(S(=O)(=O)c3cccc(C#N)c3)cnc3ccc(F)cc23)CC1 | 93
67 | CC1CCN(c2c(S(=O)(=O)c3ccc(F)c(F)c3)cnc3ccc(Cl)cc23)CC1 | 72
68 | CC1CCN(c2c(S(=O)(=O)c3cccc(F)c3)cnc3c(F)cccc23)CC1 | 62
69 | CC1CCN(c2c(S(=O)(=O)c3ccccc3)cnc3ccc(F)cc23)CC1 | 40
70 | CC1CCN(c2c(S(=O)(=O)c3ccc(F)c(F)c3)cnc3cc(F)ccc23)CC1 | 94
71 | COc1ccc2ncc(S(=O)(=O)c3cc(F)cc(F)c3)c(N3CCC(C)CC3)c2c1 | 30
72 | N#Cc1ccc(S(=O)(=O)c2cnc3ccc(F)cc3c2N2CCOCC2)cc1 | -3
73 | CC1CCN(c2c(S(=O)(=O)c3ccc(F)c(Cl)c3)cnc3c(F)cccc23)CC1 | 95
74 | O=S(=O)(c1ccc(F)c(F)c1)c1cnc2cc(Cl)ccc2c1N1CCOCC1 | 49
75 | CC1CCN(c2c(S(=O)(=O)c3cc(Cl)cc(Cl)c3)cnc3c(F)cccc23)CC1 | 82

Row | Structure (SMILES) | inhibition [%]
76 | O=S(=O)(c1cccc(F)c1)c1cnc2cc(F)ccc2c1N1CCSCC1 | 62.7
77 | COc1ccc(S(=O)(=O)c2cnc3ccc(F)cc3c2N2CCC(C)CC2)cc1 | 85
78 | COc1ccc2ncc(S(=O)(=O)c3ccc(Cl)c(Cl)c3)c(N3CCOCC3)c2c1 | 29
79 | COc1ccc(S(=O)(=O)c2cnc3cc(F)ccc3c2N2CCOCC2)cc1OC | 5
80 | Cc1ccc(S(=O)(=O)c2cnc3cc(F)ccc3c2N2CCOCC2)cc1 | 33
81 | O=S(=O)(c1ccc(Cl)c(Cl)c1)c1cnc2cc(F)ccc2c1N1CCOCC1 | 86
82 | CC1CCN(c2c(S(=O)(=O)c3ccc(F)cc3)cnc3ccc(F)cc23)CC1 | 87
83 | CC1CCN(c2c(S(=O)(=O)c3cccc(Cl)c3)cnc3ccc(Cl)cc23)CC1 | 92
84 | Cc1ccc2ncc(S(=O)(=O)c3ccc(C#N)cc3)c(N3CCC(C)CC3)c2c1 | 55
85 | COc1ccc(S(=O)(=O)c2cnc3cc(Cl)ccc3c2N2CCOCC2)cc1Cl | 62
86 | Cc1ccc(S(=O)(=O)c2cnc3cc(Cl)ccc3c2N2CCC(C)CC2)cc1C | 86
87 | COc1ccc(S(=O)(=O)c2cnc3ccc(OC)cc3c2N2CCC(C)CC2)cc1 | 41
88 | O=S(=O)(c1cc(F)cc(F)c1)c1cnc2ccc(Cl)cc2c1N1CCOCC1 | 7
89 | Cc1ccc2ncc(S(=O)(=O)c3ccc(F)cc3)c(N3CCOCC3)c2c1 | 18
90 | O=S(=O)(c1cc(Cl)cc(Cl)c1)c1cnc2ccc(F)cc2c1N1CCOCC1 | 17
91 | COc1ccc2ncc(S(=O)(=O)c3ccccc3)c(N3CCOCC3)c2c1 | 65
92 | Cc1ccc(S(=O)(=O)c2cnc3ccc(Cl)cc3c2N2CCOCC2)cc1 | 84
93 | CC1CCN(c2c(S(=O)(=O)c3cccc(Cl)c3)cnc3cc(Cl)ccc23)CC1 | 92
94 | COc1cccc(S(=O)(=O)c2cnc3ccc(F)cc3c2N2CCC(C)CC2)c1 | 90
95 | CC1CCN(c2c(S(=O)(=O)c3cccc(F)c3)cnc3ccc(F)cc23)CC1 | 76
96 | O=S(=O)(c1ccccc1)c1cnc2ccccc2c1N1CCN(c2ccccc2)CC1 | 13.5
97 | O=S(=O)(c1ccc(Cl)c(Cl)c1)c1cnc2cc(Cl)ccc2c1N1CCOCC1 | 86
98 | Cc1ccc2ncc(S(=O)(=O)c3cccc(Cl)c3)c(N3CCOCC3)c2c1 | 44
